Experimental data of several laboratories.
Each line is one published result; the experiments were not run side by side.
Target: Peripheral plasma membrane protein CASK (CASK, Homo sapiens, UniProt O14936)
Residues used in one study (O14936 1-926): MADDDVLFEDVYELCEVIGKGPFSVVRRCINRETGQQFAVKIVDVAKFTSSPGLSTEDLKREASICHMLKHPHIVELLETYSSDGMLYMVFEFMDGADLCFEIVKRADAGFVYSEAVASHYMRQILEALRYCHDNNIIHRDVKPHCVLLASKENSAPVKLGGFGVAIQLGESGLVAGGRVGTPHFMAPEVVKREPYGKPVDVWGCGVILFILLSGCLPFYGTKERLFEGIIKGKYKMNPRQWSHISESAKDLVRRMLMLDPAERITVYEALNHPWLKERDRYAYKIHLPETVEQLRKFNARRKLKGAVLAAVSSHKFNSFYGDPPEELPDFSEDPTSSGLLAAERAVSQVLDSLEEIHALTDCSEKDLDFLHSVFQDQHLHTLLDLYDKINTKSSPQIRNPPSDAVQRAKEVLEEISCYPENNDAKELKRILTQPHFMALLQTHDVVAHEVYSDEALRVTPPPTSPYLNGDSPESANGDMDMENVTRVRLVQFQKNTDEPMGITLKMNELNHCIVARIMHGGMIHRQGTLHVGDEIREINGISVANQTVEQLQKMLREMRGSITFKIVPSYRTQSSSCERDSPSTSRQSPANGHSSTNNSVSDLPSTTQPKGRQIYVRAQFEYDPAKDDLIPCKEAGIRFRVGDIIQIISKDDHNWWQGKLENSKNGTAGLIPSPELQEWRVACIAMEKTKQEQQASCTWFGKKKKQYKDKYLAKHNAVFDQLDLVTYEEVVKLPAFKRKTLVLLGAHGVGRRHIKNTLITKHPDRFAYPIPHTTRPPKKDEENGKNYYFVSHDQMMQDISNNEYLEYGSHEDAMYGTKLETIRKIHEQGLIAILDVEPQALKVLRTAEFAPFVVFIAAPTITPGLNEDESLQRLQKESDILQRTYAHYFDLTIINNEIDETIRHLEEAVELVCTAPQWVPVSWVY

Compound | read-out | technique | tested at | remaining binding [%]
O=C(c1ccc(Nc2ncc(Cl)c(-c3ccc(Cl)s3)n2)cc1)N1CCC(N2CCCC2)CC1 | binding | competition with immobilised ligand | 1 µM | 87
COc1ncc2cc3ccccc3nc2c1C#N | cell-free assay | competition with immobilised ligand | 5 µM | 99
CN(CCCC(F)(F)F)c1nccc(-c2cnn3ncccc23)n1 | binding |  | 1 µM | 100
O=C(NCCCN1CCOCC1)c1ccc(Nc2nccc(-c3cc4ccccc4s3)n2)cc1 | binding | competition with immobilised ligand | 1 µM | 100
CN(c1nccc(-c2cnn3ncccc23)n1)C1CC1 | binding |  | 1 µM | 100
CCC(=N\O)/C(C)=C/c1ccc(F)cc1 | cell-free assay | competition with immobilised ligand | 1 µM | 70
CNC(=O)[C@@H]1CC[C@@H](n2c(-c3ccc4cnccc4c3)nc3ccc(C(=O)NCc4cccc(C(N)=O)c4)cc32)C1 | binding | competition with immobilised ligand | 1 µM | 82
N#CC1(c2ccccn2)CCN(Cc2cc(C(=O)N3CCCC3)c(=O)n3ccccc23)CC1 | cell-free assay | competition with immobilised ligand | 1 µM | 100
c1cnn2ncc(-c3ccnc(N4CCC45COC5)n3)c2c1 | binding |  | 1 µM | 81
O=c1nc(-c2ccccn2)sc2ccccc12 | binding | competition with immobilised ligand | 1 µM | 84
CCN1CCN(Cc2ccc(C(=O)Nc3ccc(C)c(Oc4ccc5c(c4)CC(=O)N5)c3)cc2C(F)(F)F)CC1 | binding | competition with immobilised ligand | 1 µM | 100
c1cncc(-c2cccc(Nc3nccc(NC4CCCCC4)n3)c2)c1 | binding | competition with immobilised ligand | 10 µM | 76
CCCCN(CCCC)C(=O)CN1C[C@@H](c2cc(OC)c3c(c2)OCO3)[C@H](C(=O)O)[C@H]1CC(C)(C)CCC | cell-free assay | competition with immobilised ligand | 1 µM | 90.5
C[C@@H]1CCN(c2nccc(-c3cnn4ncccc34)n2)C1 | binding |  | 1 µM | 84
O=C(Nc1cccnn1)N1CCC(=Cc2cccc(Oc3ccc(C(F)(F)F)cn3)c2)CC1 | cell-free assay | competition with immobilised ligand | 1 µM | 92
C[C@@H](c1ccc(-n2cnc3c(N)ncnc32)cc1)N1CCc2nn(C)c(Cc3ccccc3)c2C1=O | binding | competition with immobilised ligand | 0.1 µM | 80
N[C@H]1CCN(c2nccc(-c3cnn4ncccc34)n2)C1 | binding | competition with immobilised ligand | 1 µM | 100
O=C(NCC1CCOCC1)c1n[nH]cc1NC(=O)c1c(F)cccc1F | binding | competition with immobilised ligand | 1 µM | 61
CC1CCCN1c1nccc(-c2cnn3ncccc23)n1 (stereo not drawn) | binding | competition with immobilised ligand | 1 µM | 100
Cc1c(NC(=O)c2cc(C(N)=O)nc3cc(F)ccc23)c(C(F)(F)F)nn1Cc1ccc(C#N)cc1 | cell-free assay | competition with immobilised ligand | 1 µM | 71
Cc1cnc(Nc2ccc(C(=O)N3CCC(N4CCCC4)CC3)cc2)nc1-c1cc2ccccc2s1 | binding | competition with immobilised ligand | 1 µM | 100
